Data reported in ChEMBL document CHEMBL4373647, “Design, synthesis, and antimicrobial evaluation of 1,4-dihydroindeno[1,2-c]pyrazole tethered carbohydrazide hybrids: exploring their in silico ADMET, ergosterol inhibition and ROS inducing potential” (Medchemcomm, 2019).
≈ marks a conversion by molar mass, not a printed value. Calls of active or inactive are those of the source. No cut-off for these calls is given here.

Columns and labels:
[1] = test system: Candida albicans; test: Ratio of MFC to MIC against Candida albicans MTCC 4748; assay type: functional
Method in brief: (§1)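 MIC by agar well diffusion: Candida lawns on Mueller-Hinton agar, wells loaded with compound in 10% DMSO (125–0.97 µg/mL), 24 h at 37 °C, lowest concentration giving an inhibition zone. MFC: compound in Mueller-Hinton broth (125–0.97 µg/mL) with yeast, 24 h at 37 °C, 10 µL plated on agar, lowest killing concentration after 24 h. Ratio is MFC/MIC.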

[2] = test system: Candida albicans; test: Antifungal activity against Candida albicans MTCC 3018 assessed as inhibition of fungal growth incubated for 24 hrs by agar well diffusion method; assay type: functional; details: MTCC 3018, 24 h
Method in brief: (§2)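 Candida strains from MTCC, pre-cultured and spread on Mueller Hinton agar. Wells received compound dissolved in 10% DMSO, 125–0.97 µg/mL; miconazole standard over the same range, DMSO negative control. After 24 h at 37 °C, MIC was read as the lowest concentration giving an inhibition zone. Duplicate experiments, means given.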

[3] = test system: Pichia kudriavzevii; test: Antifungal activity against Candida krusei MTCC 3020 assessed as inhibition of fungal growth incubated for 24 hrs by agar well diffusion method; assay type: functional; details: MTCC 3020, 24 h; method in brief: as §2
[4] = test system: Pichia sporocuriosa; test: Ratio of MFC to MIC against Issatchenkia hanoiensis MTCC 4755; assay type: functional; method in brief: as §1
[5] = test system: Pichia sporocuriosa; test: Fungicidal activity against Issatchenkia hanoiensis MTCC 4755 assessed as fungal killing incubated for 24 hrs; assay type: functional; details: MTCC 4755, 24 h
Method in brief: (§3)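 Compound at 125–0.97 µg/mL in Mueller Hinton broth in microcentrifuge tubes, each Candida strain added, held 24 h at 37 °C. 10 µL of the treated suspension plated on Mueller Hinton agar and incubated a further 24 h at 37 °C. MFC is the lowest concentration that kills the strain. Duplicates, means reported.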

[6] = test system: Pseudomonas aeruginosa; test: Antibacterial activity against Pseudomonas aeruginosa MTCC 2453 assessed as inhibition of bacterial growth incubated for 24 hrs by agar well diffusion method; assay type: functional
Method in brief: (§4)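 Strains from MTCC; inoculum at 0.5 McFarland spread on Mueller-Hinton agar; 6 mm wells loaded with compound over 125–0.97 µg/mL; ciprofloxacin positive control (same range), DMSO negative control. Plates held 24 h at 37 °C; MIC taken as lowest concentration giving a clear inhibition zone. Triplicate runs, mean MIC reported.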

[7] = test system: MRC5; test: Cytotoxicity against human MRC5 cells incubated for 48 hrs by MTT assay; assay type: cell-based; details: MRC5, 48 h
Method in brief: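 Normal human lung MRC5 cells grown 24 h in 96-well plates, then exposed to a range of compound concentrations for 48 h. MTT (250 µg/mL) added for 2 h, medium replaced by DMSO, absorbance read at 570 nm. Miconazole positive control, DMSO negative control. Triplicates, mean ± S.D.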

[8] = test system: Candida albicans; test: Antifungal activity against Candida albicans MTCC 227 assessed as inhibition of fungal growth incubated for 24 hrs by agar well diffusion method; assay type: functional; details: MTCC 227, 24 h; method in brief: as §2
[9] = test system: Candida albicans; test: Fungicidal activity against Candida albicans MTCC 227 assessed as fungal killing incubated for 24 hrs; assay type: functional; details: MTCC 227, 24 h; method in brief: as §3
[10] = test system: Bacillus subtilis; test: Antibacterial activity against Bacillus subtilis MTCC 121 assessed as inhibition of bacterial growth incubated for 24 hrs by agar well diffusion method; assay type: functional; method in brief: as §4
[11] = test system: Candida albicans; test: Antifungal activity against Candida albicans MTCC 7315 assessed as inhibition of fungal growth incubated for 24 hrs by agar well diffusion method; assay type: functional; details: MTCC 7315, 24 h; method in brief: as §2
[12] = test system: Candida albicans; test: Antifungal activity against Candida albicans MTCC 4748 assessed as inhibition of fungal growth incubated for 24 hrs by agar well diffusion method; assay type: functional; details: MTCC 4748, 24 h; method in brief: as §2
[13] = test system: Candida albicans; test: Antifungal activity against Candida albicans MTCC 183 assessed as inhibition of fungal growth incubated for 24 hrs by agar well diffusion method; assay type: functional; details: MTCC 183, 24 h; method in brief: as §2
[14] = test system: Candida albicans; test: Fungicidal activity against Candida albicans MTCC 4748 assessed as fungal killing incubated for 24 hrs; assay type: functional; details: MTCC 4748, 24 h; method in brief: as §3
[15] = test system: Candida parapsilosis; test: Antifungal activity against Candida parapsilosis MTCC 1744 assessed as inhibition of fungal growth incubated for 24 hrs by agar well diffusion method; assay type: functional; details: Lodderomyces parapsilosis, MTCC 1744, 24 h; method in brief: as §2
[16] = test system: Candida albicans; test: Ratio of MFC to MIC against Candida albicans MTCC 183; assay type: functional
[17] = test system: Pichia sporocuriosa; test: Antifungal activity against Issatchenkia hanoiensis MTCC 4755 assessed as inhibition of fungal growth incubated for 24 hrs by agar well diffusion method; assay type: functional; details: MTCC 4755, 24 h; method in brief: as §2
[18] = test system: Escherichia coli; test: Antibacterial activity against Escherichia coli MTCC 739 assessed as inhibition of bacterial growth incubated for 24 hrs by agar well diffusion method; assay type: functional; method in brief: as §4
[19] = test system: Candida albicans; test: Ratio of MFC to MIC against Candida albicans MTCC 3018; assay type: functional; method in brief: as §1
[20] = test system: Micrococcus luteus; test: Antibacterial activity against Micrococcus luteus MTCC 2470 assessed as inhibition of bacterial growth incubated for 24 hrs by agar well diffusion method; assay type: functional; method in brief: as §4
[21] = test system: Nakaseomyces glabratus; test: Antifungal activity against Candida glabrata MTCC 3019 assessed as inhibition of fungal growth incubated for 24 hrs by agar well diffusion method; assay type: functional; details: MTCC 3019, 24 h; method in brief: as §2
[22] = test system: Candida albicans; test: Induction of ROS generation in Candida albicans MTCC 3017 assessed as accumulation of intracellular ROS level by measuring fluorescence intensity at 5 to 25 ug/ml after 24 hrs by DCFH-DA probe based fluorimetric assay; assay type: functional, organism-based
Method in brief: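 C. albicans MTCC 3017 biofilms grown 24 h at 37 °C in 96-well plates, then treated 24 h with compound at 0, 5, 10, 15, 20, 25 µg/mL; untreated cells served as control. Cells then loaded with 10 µM DCFH-DA for 24 h in the dark, and fluorescence read at 485 nm excitation and 535 nm emission. Triplicates.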

[23] = test system: Candida albicans; test: Fungicidal activity against Candida albicans MTCC 1637 assessed as fungal killing incubated for 24 hrs; assay type: functional; details: MTCC 1637, 24 h; method in brief: as §3
[24] = test system: Staphylococcus aureus; test: Antibacterial activity against Staphylococcus aureus MLS-16 MTCC 2940 assessed as inhibition of bacterial growth incubated for 24 hrs by agar well diffusion method; assay type: functional; method in brief: as §4
[25] = test system: Raoultella planticola; test: Antibacterial activity against Klebsiella planticola MTCC 530 assessed as inhibition of bacterial growth incubated for 24 hrs by agar well diffusion method; assay type: functional; method in brief: as §4
[26] = test system: Candida albicans; test: Fungicidal activity against Candida albicans MTCC 7315 assessed as fungal killing incubated for 24 hrs; assay type: functional; details: MTCC 7315, 24 h; method in brief: as §3
[27] = test system: Pichia kudriavzevii; test: Ratio of MFC to MIC against Candida krusei MTCC 3020; assay type: functional; method in brief: as §1
[28] = test system: Nakaseomyces glabratus; test: Fungicidal activity against Candida glabrata MTCC 3019 assessed as fungal killing incubated for 24 hrs; assay type: functional; details: MTCC 3019, 24 h; method in brief: as §3
[29] = test system: Candida albicans; test: Fungicidal activity against Candida albicans MTCC 3018 assessed as fungal killing incubated for 24 hrs; assay type: functional; details: MTCC 3018, 24 h; method in brief: as §3
[30] = test system: Candida albicans; test: Ratio of MFC to MIC against Candida albicans MTCC 7315; assay type: functional; method in brief: as §1
[31] = test system: Candida albicans; test: Antifungal activity against Candida albicans MTCC 1637 assessed as inhibition of fungal growth incubated for 24 hrs by agar well diffusion method; assay type: functional; details: MTCC 1637, 24 h; method in brief: as §2
[32] = test system: Nakaseomyces glabratus; test: Ratio of MFC to MIC against Candida glabrata MTCC 3019; assay type: functional; method in brief: as §1
[33] = test system: Candida parapsilosis; test: Ratio of MFC to MIC against Candida parapsilosis MTCC 1744; assay type: functional; method in brief: as §1
[34] = test system: Staphylococcus aureus; test: Antibacterial activity against Staphylococcus aureus MTCC 96 assessed as inhibition of bacterial growth incubated for 24 hrs by agar well diffusion method; assay type: functional; method in brief: as §4
[35] = molecular target: Lanosterol 14-alpha demethylase (Candida albicans (strain SC5314 / ATCC MYA-2876) (Yeast), UniProt P10613); test: Inhibition of CYP51 in Candida albicans MTCC 3017 assessed as reduction in ergosterol level incubated for 20 hrs by UV-visible spectrophotometry analysis
Method in brief: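 Modified Breivik–Owades sterol method: Mueller Hinton broth with compound at 0, 2, 4, 8, 16 µg/mL, inoculated with single Candida colonies, shaken at 200 rpm for 20 h at 30 °C. Pellets washed and weighed, saponified in 25% alcoholic KOH for 70 min at 90 °C, sterols extracted into n-heptane, diluted 1:5 in ethanol and scanned at 230–310 nm. Triplicates.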

[36] = test system: Candida parapsilosis; test: Fungicidal activity against Candida parapsilosis MTCC 1744 assessed as fungal killing incubated for 24 hrs; assay type: functional; details: Lodderomyces parapsilosis, MTCC 1744, 24 h; method in brief: as §3
[37] = test system: Pichia kudriavzevii; test: Fungicidal activity against Candida krusei MTCC 3020 assessed as fungal killing incubated for 24 hrs; assay type: functional; details: MTCC 3020, 24 h; method in brief: as §3
[38] = test system: Candida albicans; test: Fungicidal activity against Candida albicans MTCC 183 assessed as fungal killing incubated for 24 hrs; assay type: functional; details: MTCC 183, 24 h; method in brief: as §3
[39] = test system: Candida albicans; test: Antifungal activity against Candida albicans MTCC 3017 assessed as inhibition of fungal growth incubated for 24 hrs by agar well diffusion method; assay type: functional; details: MTCC 3017, 24 h; method in brief: as §2
[40] = test system: Candida albicans; test: Ratio of MFC to MIC against Candida albicans MTCC 227; assay type: functional; method in brief: as §1
[41] = test system: Candida albicans; test: Ratio of MFC to MIC against Candida albicans MTCC 1637; assay type: functional

Sequence of Lanosterol 14-alpha demethylase (P10613 whole entry): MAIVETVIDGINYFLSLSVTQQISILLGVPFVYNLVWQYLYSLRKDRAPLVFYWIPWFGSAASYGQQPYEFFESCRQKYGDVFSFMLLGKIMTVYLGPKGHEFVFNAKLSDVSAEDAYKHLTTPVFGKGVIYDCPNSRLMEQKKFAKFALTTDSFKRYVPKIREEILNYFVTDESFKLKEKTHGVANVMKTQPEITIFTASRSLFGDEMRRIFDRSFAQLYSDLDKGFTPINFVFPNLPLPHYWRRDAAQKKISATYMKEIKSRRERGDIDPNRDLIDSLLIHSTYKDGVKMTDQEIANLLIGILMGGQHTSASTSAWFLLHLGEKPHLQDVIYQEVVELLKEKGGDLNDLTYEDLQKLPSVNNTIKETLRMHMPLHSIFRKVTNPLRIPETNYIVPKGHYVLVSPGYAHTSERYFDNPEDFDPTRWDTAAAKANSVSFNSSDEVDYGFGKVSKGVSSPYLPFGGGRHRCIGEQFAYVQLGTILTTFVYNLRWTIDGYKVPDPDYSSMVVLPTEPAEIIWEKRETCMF

SMILES: Clc1ccc(COC(Cn2ccnc2)c2ccc(Cl)cc2Cl)c(Cl)c1 (stereo unspecified) [MICONAZOLE]
- Ratio [1]: 2
- MIC [2]: 3.9 µg/mL (≈ 9.37 µM)
- MIC [3]: 3.9 µg/mL (≈ 9.37 µM)
- Ratio [4]: 2
- MFC [5]: 7.8 µg/mL (≈ 18.7 µM)
- MIC [6]: inactive
- IC50 [7]: 61.7 µg/mL (≈ 148 µM)
- MIC [8]: 3.9 µg/mL (≈ 9.37 µM)
- MFC [9]: 7.8 µg/mL (≈ 18.7 µM)
- MIC [10]: inactive
- MIC [11]: 3.9 µg/mL (≈ 9.37 µM)
- MIC [12]: 3.9 µg/mL (≈ 9.37 µM)
- MIC [13]: 3.9 µg/mL (≈ 9.37 µM)
- MFC [14]: 7.8 µg/mL (≈ 18.7 µM)
- MIC [15]: 3.9 µg/mL (≈ 9.37 µM)
- Ratio [16]: 2
- MIC [17]: 3.9 µg/mL (≈ 9.37 µM)
- MIC [18]: inactive
- Ratio [19]: 2
- MIC [20]: inactive
- MIC [21]: 3.9 µg/mL (≈ 9.37 µM)
- Activity [22]: Active
- MFC [23]: 7.8 µg/mL (≈ 18.7 µM)
- MIC [24]: inactive
- MIC [25]: inactive
- MFC [26]: 7.8 µg/mL (≈ 18.7 µM)
- Ratio [27]: 2
- MFC [28]: 7.8 µg/mL (≈ 18.7 µM)
- MFC [29]: 7.8 µg/mL (≈ 18.7 µM)
- Ratio [30]: 2
- MIC [31]: 3.9 µg/mL (≈ 9.37 µM)
- Ratio [32]: 2
- Ratio [33]: 2
- MIC [34]: inactive
- inhibition (INH) [35]: Dose-dependent effect
- MFC [36]: 7.8 µg/mL (≈ 18.7 µM)
- MFC [37]: 7.8 µg/mL (≈ 18.7 µM)
- MFC [38]: 7.8 µg/mL (≈ 18.7 µM)
- MIC [39]: 3.9 µg/mL (≈ 9.37 µM)
- Ratio [40]: 2
- Ratio [41]: 2
